Data taken from ChEMBL document CHEMBL1142646, “Tetrahydroisoquinoline 1-carboxamides as growth hormone secretagogues” (Bioorg Med Chem Lett, 2005).

How the values were obtained:
[1] = target: T1, Growth hormone secretagogue receptor type 1 (Homo sapiens, UniProt Q92847); assay: In vitro effective concentration against human growth hormone secretagogues; assay type: functional
Outline: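 Cell-based FLIPR functional assay in H4 glioma cells in which expression of the endogenous human GHS receptor is enhanced by RAGE-activation. Agonism is read as intracellular calcium mobilization with a calcium-sensitive fluorescent probe, and EC50 is derived from the response.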

[2] = target: T1, Growth hormone secretagogue receptor type 1; assay: Maximum intrinsic activity against human growth hormone secretagogues at a concentration of 10 uM; assay type: functional
[3] = target: T1, Growth hormone secretagogue receptor type 1; assay: In vivo effective concentration against human growth hormone secretagogues; assay type: functional, organism-based, Rattus norvegicus
Rattus norvegicus [4] = organism: Rattus norvegicus; assay: Number of rats with greater than 100% growth hormone increase over the control group, there are five rats in both control and compound treated groups; assay type: functional
Outline: (§1)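 Anesthetized rats (treatment stabilizes baseline plasma GH near 60 ng/mL) were given drug or vehicle (10% ethanol, 0.09% saline V/V) IV at 10 mL/kg, five rats per group. Blood was drawn from the abdominal aorta 15 min later for plasma GH. The result is expressed as % increase over the vehicle group, or as rats exceeding a 100% increase.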

Rattus norvegicus [5] = assay: Percent of plasma growth hormone increase at an IV dose of 5.23 lmol/kg; assay type: functional; outline: as §1
[6] = target: T1, Growth hormone secretagogue receptor type 1; assay: In vitro effective concentration against human growth hormone secretagogues
Rattus norvegicus [7] = organism: Rattus norvegicus; assay: Number of rats with greater than 100% GH increase over the controlgroup, there are five rats in both control and compound treated groups.; assay type: functional; outline: as §1

T1 sequence (Q92847 whole entry): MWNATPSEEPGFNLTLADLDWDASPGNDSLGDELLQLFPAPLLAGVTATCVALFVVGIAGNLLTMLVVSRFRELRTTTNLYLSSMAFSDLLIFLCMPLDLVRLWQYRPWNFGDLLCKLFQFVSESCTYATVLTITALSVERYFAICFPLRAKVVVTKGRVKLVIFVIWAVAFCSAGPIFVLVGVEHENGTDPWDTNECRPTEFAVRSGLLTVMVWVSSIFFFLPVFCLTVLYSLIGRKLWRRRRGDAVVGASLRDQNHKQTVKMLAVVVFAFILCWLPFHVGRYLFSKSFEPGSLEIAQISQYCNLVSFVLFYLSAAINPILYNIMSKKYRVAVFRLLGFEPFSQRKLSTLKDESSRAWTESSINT

SMILES	EC50 [1]	further results
CC(=O)NC(C(=O)N1CCc2cc(OCc3ccccc3)ccc2C1C(=O)NCCN(C(C)C)C(C)C)c1ccccc1 (configuration not stated)	19.7 nM	–
CCOc1ccccc1C(=O)N1CCc2cc(OCc3ccccc3)ccc2C1C(=O)NCCN(C(C)C)C(C)C (configuration not stated)	–	Activity [2]: 30%
CC(C)(CN)CNC(=O)C1c2ccc(OCc3ccccc3)cc2CCN1C(=O)OC(C)(C)C (configuration not stated)	257 nM	–
CC(C(=O)N1CCc2cc(OCc3ccccc3)ccc2C1C(=O)NCCN(C(C)C)C(C)C)c1ccccc1 (configuration not stated)	3.4 nM	–
CC(C)N(CCNC(=O)C1c2ccc(Oc3cccc(F)c3)cc2CCN1C(=O)OC(C)(C)C)C(C)C (configuration not stated)	4.3 nM	–
CC(C)N(CCNC(=O)C1c2ccc(OCc3ccccc3)cc2CCN1C(=O)OC(C)(C)C#N)C(C)C (configuration not stated)	9.8 nM	–
CC(=O)Nc1cccc(Oc2ccc3c(c2)CCN(C(=O)OC(C)(C)C)C3C(=O)NCCN(C(C)C)C(C)C)c1 (configuration not stated)	12 nM	–
CCCOC(=O)N1CCc2cc(OCc3ccccc3)ccc2C1C(=O)NCCN(C(C)C)C(C)C (configuration not stated)	3.4 nM	–
CC(=O)N1CCc2cc(OCc3ccccc3)ccc2C1C(=O)NCCN(C(C)C)C(C)C (configuration not stated)	257 nM	–
CC(C)N(CCNC(=O)C1c2ccc(Oc3ccccc3)cc2CCN1C(=O)OC(C)(C)C)C(C)C (single isomer, unassigned; form 1)	7.6 nM	–
CC(C)N(CCNC(=O)C1c2ccc(OCc3ccccc3)cc2CCN1C(=O)OC(C)(C)C(=O)N(C)C)C(C)C (configuration not stated)	0.85 nM	–
CC(C)N(CCNC(=O)C1c2ccc(OCc3ccccc3)cc2CCN1S(C)(=O)=O)C(C)C (configuration not stated)	–	Activity [2]: 47%
CC(C)N(CCNC(=O)C1c2ccc(OCc3ccccc3)cc2CCN1C(=O)c1ccccc1F)C(C)C (configuration not stated)	17.8 nM	–
CC(C)(N)CNC(=O)C1c2ccc(OCc3ccccc3)cc2CCN1C(=O)OC(C)(C)C (configuration not stated)	–	Activity [2]: 47%
CC(C)N(CCNC(=O)C1c2ccc(Oc3ccccc3)cc2CCN1C(=O)OC(C)(C)C)C(C)C (single isomer, unassigned; form 2)	0.46 nM	EC50 [3]: 0.46 nM; Responder (Rattus norvegicus [4]): 5 rats; Increase (Rattus norvegicus [5]): 1283%
CC(C)N(CCNC(=O)C1c2ccc(OCc3ccccc3)cc2CCN1C(=O)NC(C)(C)C)C(C)C (configuration not stated)	14.4 nM	–
CC(C)N(CCNC(=O)C1c2ccc(Oc3ccccc3)cc2CCN1C(=O)OC(C)(C)C)C(C)C (stereo in doubt; 12a)	0.49 nM	–
COc1ccc(CC(=O)N2CCc3cc(OCc4ccccc4)ccc3C2C(=O)NCCN(C(C)C)C(C)C)cc1 (configuration not stated)	45 nM	–
CC(=O)C(C(=O)N1CCc2cc(OCc3ccccc3)ccc2C1C(=O)NCCN(C(C)C)C(C)C)c1ccccc1 (configuration not stated)	9.2 nM	–
COC(=O)C(C)(C)OC(=O)N1CCc2cc(OCc3ccccc3)ccc2C1C(=O)NCCN(C(C)C)C(C)C (configuration not stated)	1.5 nM	EC50 [6]: 1.5 nM; Responder (Rattus norvegicus [7]): 5 rats; Increase (Rattus norvegicus [5]): 746%
CC(C)N(CCNC(=O)C1c2ccc(Oc3ccc(Cl)cc3)cc2CCN1C(=O)OC(C)(C)C)C(C)C (configuration not stated)	0.73 nM	–
CC(C)N(CCNC(=O)C1c2ccc(OCc3ccccc3)cc2CCN1C(=O)OC1CCCCC1)C(C)C (configuration not stated)	4.9 nM	–
CC(C)N(CCNC(=O)C1c2ccc(OCc3ccccc3)cc2CCN1C(=O)Cc1ccccc1)C(C)C (configuration not stated)	9 nM	–
COc1ccccc1CC(=O)N1CCc2cc(OCc3ccccc3)ccc2C1C(=O)NCCN(C(C)C)C(C)C (configuration not stated)	2.1 nM	–
CC(C)N(CCNC(=O)C1c2ccc(OCc3ccccc3)cc2CCN1C(=O)Cc1ccccc1F)C(C)C (configuration not stated)	43 nM	–
CC(C)N(CCNC(=O)C1c2ccc(OCc3ccccc3)cc2CCN1C(=O)c1ccccc1)C(C)C (configuration not stated)	7.6 nM	–
CC(C)N(CCNC(=O)C1c2ccc(OCc3ccccc3)cc2CCN1C(=O)Nc1ccccc1)C(C)C (configuration not stated)	–	Activity [2]: 43%
CSc1ccc(Oc2ccc3c(c2)CCN(C(=O)OC(C)(C)C)C3C(=O)NCCN(C(C)C)C(C)C)cc1 (configuration not stated)	2.4 nM	–

SMILES	EC50 [1]	further results
CC(C)N(CCNC(=O)C1c2ccc(OCc3ccccc3)cc2CCN1C(=O)Oc1ccccc1)C(C)C (configuration not stated)	–	Activity [2]: < 5%
CC(C)N(CCNC(=O)C1c2ccc(OCc3ccccc3)cc2CCN1C(=O)C(O)c1ccccc1)C(C)C (configuration not stated)	39 nM	–
CC(C)N(CCNC(=O)C1c2ccc(Oc3ccc(C(F)(F)F)cc3)cc2CCN1C(=O)OC(C)(C)C)C(C)C (configuration not stated)	2.3 nM	–
CCCCS(=O)(=O)N1CCc2cc(OCc3ccccc3)ccc2C1C(=O)NCCN(C(C)C)C(C)C (configuration not stated)	–	Activity [2]: 50%
CC(C)N(CCNC(=O)C1c2ccc(OCc3ccccc3)cc2CCN1C(=O)CC(C)(C)C)C(C)C (configuration not stated)	20.9 nM	–
CC(=O)c1ccccc1C(=O)N1CCc2cc(OCc3ccccc3)ccc2C1C(=O)NCCN(C(C)C)C(C)C (configuration not stated)	7.3 nM	–
CC(=O)C(C)(C)OC(=O)N1CCc2cc(OCc3ccccc3)ccc2C1C(=O)NCCN(C(C)C)C(C)C (configuration not stated)	2 nM	EC50 [6]: 2 nM; Responder (Rattus norvegicus [7]): 5 rats; Increases (Rattus norvegicus [5]): 666%
CC(C)N(CCNC(=O)C1c2ccc(Oc3cccc(C(F)(F)F)c3)cc2CCN1C(=O)OC(C)(C)C)C(C)C (configuration not stated)	1.5 nM	–
CCN(CC)CCNC(=O)C1c2ccc(OCc3ccccc3)cc2CCN1C(=O)OC(C)(C)C (configuration not stated)	19.6 nM	–
CC(C)N(CCNC(=O)C1c2ccc(OCc3ccccc3)cc2CCN1C(=O)C(C)(C)C)C(C)C (configuration not stated)	–	Activity [2]: 50%
COc1ccc(Oc2ccc3c(c2)CCN(C(=O)OC(C)(C)C)C3C(=O)NCCN(C(C)C)C(C)C)cc1 (configuration not stated)	0.49 nM	EC50 [6]: 0.49 nM; Responder (Rattus norvegicus [7]): 4 rats; Increase (Rattus norvegicus [5]): 172%
CC(C)N(CCNC(=O)C1c2ccc(OCc3ccccc3)cc2CCN1C(=O)CCc1ccccc1)C(C)C (configuration not stated)	26.7 nM	–
CC(C)NCCNC(=O)C1c2ccc(OCc3ccccc3)cc2CCN1C(=O)OC(C)(C)C (configuration not stated)	219 nM	–
COc1cccc(CC(=O)N2CCc3cc(OCc4ccccc4)ccc3C2C(=O)NCCN(C(C)C)C(C)C)c1 (configuration not stated)	6.4 nM	–
CC(C)N(CCNC(=O)C1c2ccc(OCc3ccccc3)cc2CCN1S(=O)(=O)Cc1ccccc1)C(C)C (configuration not stated)	7.3 nM	–
CC(C)N(CCNC(=O)C1c2ccc(OCc3ccccc3)cc2CCN1S(=O)(=O)c1ccccc1)C(C)C (configuration not stated)	21 nM	–
CC(C)N(CCNC(=O)C1c2ccc(OCc3ccccc3)cc2CCN1C(=O)OC(C)(C)C)C(C)C (configuration not stated)	11.7 nM	–
CN(C)CCNC(=O)C1c2ccc(OCc3ccccc3)cc2CCN1C(=O)OC(C)(C)C (configuration not stated)	–	Activity [2]: 46%
CC(C)N(CCNC(=O)C1c2ccc(OCc3ccccc3)cc2CCN1S(=O)(=O)N(C)C)C(C)C (configuration not stated)	21 nM	–
CC(C)N(CCNC(=O)C1c2ccc(OCc3ccccc3)cc2CCN1C(=O)OCc1ccccc1)C(C)C (configuration not stated)	27 nM	–
CC(C)N(CCNC(=O)C1c2ccc(OCc3ccccc3)cc2CCN1C(=O)CCCc1ccccc1)C(C)C (configuration not stated)	13.1 nM	–
CC(C)N(CCNC(=O)C1c2ccc(OCc3ccccc3)cc2CCN1C(=O)N(C)C)C(C)C (configuration not stated)	190 nM	–
CC(C)N(CCNC(=O)C1c2ccc(Oc3cccc([N+](=O)[O-])c3)cc2CCN1C(=O)OC(C)(C)C)C(C)C (configuration not stated)	0.66 nM	–
CC(C)N(CCNC(=O)C1c2ccc(OCc3ccccc3)cc2CCN1C(=O)C(CO)c1ccccc1)C(C)C (configuration not stated)	5.6 nM	–
COc1cccc(Oc2ccc3c(c2)CCN(C(=O)OC(C)(C)C)C3C(=O)NCCN(C(C)C)C(C)C)c1 (configuration not stated)	0.46 nM	–
CC(C)N(CCNC(=O)C1c2ccc(Oc3ccc(C=O)cc3)cc2CCN1C(=O)OC(C)(C)C)C(C)C (configuration not stated)	1.4 nM	–
CC(C)N(C)CCNC(=O)C1c2ccc(OCc3ccccc3)cc2CCN1C(=O)OC(C)(C)C (configuration not stated)	41 nM	–
